Assays:
MS2 coat protein [1] = experiment: apparent Kd, MS2 coat protein; higher = weaker binding; RNA-MaP array; theophylline 2 mM where present; conditions: designed as: OFF switch for theophylline
Method in brief: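 Designs were transcribed by stalled E. coli RNA polymerase on Illumina sequencing-chip clusters. They were titrated with SNAP-549-labelled MS2 coat protein from 0.7 or 1.5 nM, doubling to 3 µM, without and then with constant ligand. Buffer: 100 mM Tris-HCl pH 7.5, 80 mM KCl, 4 mM MgCl2, BSA, DTT, yeast tRNA, Tween-20. Green signal was normalised to red-channel RNA signal and control-cluster median Fmax. Apparent Kd is the median of filtered per-cluster binding-curve fits.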

MS2 coat protein [2] = experiment: apparent Kd, MS2 coat protein; higher = weaker binding; RNA-MaP array
Method in brief: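 Designed RNAs were produced on an Illumina sequencing chip by transcription of sequenced DNA templates. Binding to fluorescently labeled MS2 coat protein (1.5 nM to 3 μM) was measured at room temperature with or without input ligand. The apparent Kd is the median of per-cluster binding-curve fits. Designs were excluded when measured on fewer than 10 clusters.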

[3] = designed as: OFF switch for flavin mononucleotide, no ligand
[4] = ligand present: flavin mononucleotide, designed as: OFF switch for flavin mononucleotide
[5] = designed as: ON switch for flavin mononucleotide, no ligand
[6] = ligand present: flavin mononucleotide, designed as: ON switch for flavin mononucleotide

## ACAUGAGCAUCAGCCUUGUAGGAACUAGAUACCAGCCCAACAUGAGGCCCUUGGCAGCUGACAACAUGAGGAUCACCCAUGUCAC
MS2 coat protein [1]; no ligand
  apparent Kd: 36.2 nM
MS2 coat protein [1]; ligand present: theophylline
  apparent Kd: 34.1 nM

## GCGUGUUAUAGUCAUCGUGAGCGUCCAUCCCGAGGACCGGUACGGCCGCCACUCGCCACAGGACAUGAGGAUCACCCAUGUUAUG
MS2 coat protein [2]; designed as: OFF switch for tryptophan, no ligand
  apparent Kd: 15 nM
MS2 coat protein [2]; ligand present: tryptophan, designed as: OFF switch for tryptophan
  apparent Kd: 17 nM

## CGAAAUUCAGUAAGGAUAUUAGGAGGCUCUGCGGCUAAGAAGGUACAUGAGGAUCACCCAUGUGGCACCGCAUG
MS2 coat protein [2]; [3]
  apparent Kd: 7.65 nM
MS2 coat protein [2]; [4]
  apparent Kd: 7.82 nM

## AGACACAUGAGGAUCACCCAUGUACACGAGCGAGGACCGGUACGGCCGCCACUCGUCCAAGCAACUAAUGAGACUCGUAAGAUGG
MS2 coat protein [2]; designed as: ON switch for tryptophan, no ligand
  apparent Kd: 24.6 nM
MS2 coat protein [2]; ligand present: tryptophan, designed as: ON switch for tryptophan
  apparent Kd: 29.3 nM

## UCAUAUUAAGGCGAGGAUAUACACGAUCCCACAUGAGGAUCACCCAUGUUUUGAUCAUGCCCUGUGUAGAAGGCGCACCUACGGGA
MS2 coat protein [2]; [5]
  apparent Kd: 78.9 nM
MS2 coat protein [2]; [6]
  apparent Kd: 49.5 nM

## GAGGCUCAUAUGUAGGAUAUUCAAGGAGCUACAUGAGGAUCACCCAUGUUCGGACGCCAAUUUUUGAAGAAGGACAAGACAGUGUU
MS2 coat protein [2]; [5]
  apparent Kd: 54.6 nM
MS2 coat protein [2]; [6]
  apparent Kd: 16.2 nM

## AUCGAUAAGAAGAAGGUGUGACAUGAGGAUCACCCAUGUUAUUGAACAGCACAUGAUCACAGAUACAAGGAUAUUCUACGUAUG
MS2 coat protein [2]; [3]
  apparent Kd: 24.4 nM
MS2 coat protein [2]; [4]
  apparent Kd: 23.7 nM

## CGAUCUGGCUAAGGAUAUCAAGUGCGCAUGGUUUGACAGCACAUGAGGAUCACCCAUGUAACGCAUGAGAAGGUAGGCACACAG
MS2 coat protein [2]; [3]
  apparent Kd: 223 nM
MS2 coat protein [2]; [4]
  apparent Kd: 183 nM

## UACAAAUAUCAUUACAUGAGGAUCACCCAUGUGGGACGUCGUAGAAGGGAGAUUCAAAUACAAGCUCAGGAUAUACAACUUCUG
MS2 coat protein [2]; [5]
  apparent Kd: 181 nM
MS2 coat protein [2]; [6]
  apparent Kd: 80.1 nM

## CGAGGACAUGAGGAUCACCCAUGUGACCGUGCCAAAGGAUAUCACAGGAAAUAAUACAGUUGAGAAGGUUGAUCGG
MS2 coat protein [2]; [5]
  apparent Kd: 47.1 nM
MS2 coat protein [2]; [6]
  apparent Kd: 17.6 nM

## CCGGCGGAAGGAUAUUGCGAUGACCACAUGAGGAUCACCCAUGUCAACUUGAUCCGGGUACAAGAAGGUCCAGCGA
MS2 coat protein [2]; [3]
  apparent Kd: 19.3 nM
MS2 coat protein [2]; [4]
  apparent Kd: 15.9 nM

## ACUGUACUGGGAGGAUAUGGAGAGUUACCGUAAAUAAUCUACUAGACAUGAGGAUCACCCAUGUUCCAGAAGGCCCCAUGGACC
MS2 coat protein [2]; [5]
  apparent Kd: 14.9 nM
MS2 coat protein [2]; [6]
  apparent Kd: 10.4 nM

## GCAUGCGGCAAGGAUAUCAAUGCUAUGGUCUAAUGAGAAGGUGCCACAUGAGGAUCACCCAUGUUUCCGGCGAG
MS2 coat protein [2]; [3]
  apparent Kd: 30.8 nM
MS2 coat protein [2]; [4]
  apparent Kd: 123 nM

## AUGCUGUGAGGAUAUCAGUCCCAGAAAAGCUGGCCGCUGACUGAGAAGGCACAUGAGGAUCACCCAUGUUCAAC
MS2 coat protein [2]; [3]
  apparent Kd: 10.2 nM
MS2 coat protein [2]; [4]
  apparent Kd: 15.7 nM

## UCUUUUCAACAGAAGGAAUGCAGGCGAUAUGAUUGUUUCCGUCAGACAUGAGGAUCACCCAUGUAUUAGGAUAUGUGAAACAGU
MS2 coat protein [2]; [3]
  apparent Kd: 6.2 nM
MS2 coat protein [2]; [4]
  apparent Kd: 7.15 nM

## GACCUGUUAGGAUAUCGAAGGAGUCAAUACCAAGUGAGACACGAGAAGGAACAUGAGGAUCACCCAUGUGAACC
MS2 coat protein [2]; [3]
  apparent Kd: 11.4 nM
MS2 coat protein [2]; [4]
  apparent Kd: 15.7 nM

## GCAAGGGUGCGAGGAUAUAUUAGAGUCUCUGGAAUAGAAGGCGCAAACAGUGUACAUGAGGAUCACCCAUGUGUAUAUACUGCU
MS2 coat protein [2]; [3]
  apparent Kd: 11 nM
MS2 coat protein [2]; [4]
  apparent Kd: 10.2 nM

## UCCCAGUAACAUGAGGAUCACCCAUGUUGGAGUGUGCCUGCUCAGGAUAUUCGCGGCAUAAAAGUGAAGAAGGGAGCUCAAACG
MS2 coat protein [2]; [3]
  apparent Kd: 13.1 nM
MS2 coat protein [2]; [4]
  apparent Kd: 11.3 nM

## CAUCAUGGGCUUGGACAAAUUGUGCUUGAUACCAGAAAUCACCGGUUCCCUUGGCAGCAACCCACAUGAGGAUCACCCAUGUGGA
MS2 coat protein [2]; designed as: OFF switch for theophylline, no ligand
  apparent Kd: 20.6 nM
MS2 coat protein [2]; ligand present: theophylline, designed as: OFF switch for theophylline
  apparent Kd: 31.2 nM

## GCAUAUGCAUACAUGAGGAUCACCCAUGUGGAACUAAGGGCGAAGGAUAUGUGUUAAACUACGAGACAGAAGGUCGUGAGUAGA
MS2 coat protein [2]; [5]
  apparent Kd: 19.9 nM
MS2 coat protein [2]; [6]
  apparent Kd: 15.2 nM

## CACUGACAACGAGGAUAUGGUCGAGCCAGACAUGAGGAUCACCCAUGUAUCGAAAGCAAUAAACUCCAGAAGGCGUAACAGUUG
MS2 coat protein [2]; [5]
  apparent Kd: 10.4 nM
MS2 coat protein [2]; [6]
  apparent Kd: 11.6 nM

## GACGUGGUGAAGAAGGGCUGACGUAACCGGUGAGCAGGAUAUUCGACUCAUUAAUACAUGAGGAUCACCCAUGUUCGGUAGCGC
MS2 coat protein [2]; [3]
  apparent Kd: 24.8 nM
MS2 coat protein [2]; [4]
  apparent Kd: 68 nM

## UAUAAUGAAGGAUAUACAUGAGGAUCACCCAUGUUAGACUCUCAGUCGACAGUAAUCCGUAGAAGGUCAUGCCA
MS2 coat protein [2]; [3]
  apparent Kd: 12.3 nM
MS2 coat protein [2]; [4]
  apparent Kd: 13.6 nM

## CCUCUCUUCCAGAAGGCUAUCCUAGCAUACGAUAGAGGAUAUGGACCACAAUACGGGUAGAGACACAUGAGGAUCACCCAUGUU
MS2 coat protein [2]; [5]
  apparent Kd: 72.4 nM
MS2 coat protein [2]; [6]
  apparent Kd: 185 nM

## UCCCAUAUAGUAGGAUAUCUGCUACAUGAGGAUCACCCAUGUCAUAUUUUUUACCAGUCUUAGAUAGAGAAGGACUGUGGACCU
MS2 coat protein [2]; [5]
  apparent Kd: 590 nM
MS2 coat protein [2]; [6]
  apparent Kd: 373 nM

## GAACAACAUGAGGAUCACCCAUGUCAGGAUACCAGUCGAAAGUCAGACCCUUGGCAGCCUAUCACUCAGCAAAUAGAUAGUACAA
MS2 coat protein [2]; designed as: ON switch for theophylline, no ligand
  apparent Kd: 15.2 nM
MS2 coat protein [2]; ligand present: theophylline, designed as: ON switch for theophylline
  apparent Kd: 13.7 nM

Source: the EternaBench riboswitch data
